According to ChEMBL document CHEMBL1149778, “Synthesis of some novel 2,4-disubstituted thiazoles as possible antimicrobial agents” (2008):
≈ marks a conversion by molar mass, not a printed value.

Columns and labels:
Pseudomonas aeruginosa [1] = assay: Antibacterial activity against Pseudomonas aeruginosa ATTC 27853 assessed as zone of inhibition after 16 to 18 hrs by serial plate dilution method; format: functional, ATCC27853
Procedure, shortened: (§1)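 Agar well diffusion: 20 ml agar per dish seeded with bacterial suspension, excess decanted, dishes held 1 h at 37 °C. Wells punched, compounds in DMSO added at their MIC levels, DMSO wells as control. Zone of inhibition measured.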

Escherichia coli [2] = assay: Antibacterial activity against Escherichia coli ATTC 25922 after 16 to 18 hrs by serial plate dilution method; format: functional; conditions: ATCC25922
Procedure, shortened: (§2)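 MIC by broth serial dilution: compound serially diluted in Mueller-Hinton broth, tubes adjusted to […] with phosphate buffer. Standardized bacterial suspension inoculated, incubated 16-18 h at 37 °C. MIC read as the lowest concentration with no visible growth.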

Escherichia coli [3] = assay: Antibacterial activity against Escherichia coli ATTC 25922 assessed as zone of inhibition after 16 to 18 hrs by serial plate dilution method; format: functional, ATCC25922; procedure, shortened: as §1
Staphylococcus aureus [4] = assay: Antibacterial activity against Staphylococcus aureus ATTC 25923 after 16 to 18 hrs by serial plate dilution method; format: functional; procedure, shortened: as §2
Staphylococcus aureus [5] = assay: Antibacterial activity against Staphylococcus aureus ATTC 25923 assessed as zone of inhibition after 16 to 18 hrs by serial plate dilution method; format: functional; procedure, shortened: as §1
Pseudomonas aeruginosa [6] = assay: Antibacterial activity against Pseudomonas aeruginosa ATTC 27853 after 16 to 18 hrs by serial plate dilution method; format: functional; conditions: ATCC27853; procedure, shortened: as §2
Bacillus subtilis [7] = assay: Antibacterial activity against Bacillus subtilis after 16 to 18 hrs by serial plate dilution method; format: functional; procedure, shortened: as §2
Bacillus subtilis [8] = assay: Antibacterial activity against Bacillus subtilis assessed as zone of inhibition after 16 to 18 hrs by serial plate dilution method; format: functional; procedure, shortened: as §1
Aspergillus flavus [9] = assay: Antifungal activity against Aspergillus flavus NCIM No.524 by serial plate dilution method; format: functional
Aspergillus flavus [10] = assay: Antifungal activity against Aspergillus flavus NCIM No.524 assessed as zone of inhibition by serial plate dilution method; format: functional
Procedure, shortened: (§3)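 Sabouraud agar (peptone, D-glucose, agar; pH 5.7), 20 ml per dish, lawned with a saline spore suspension from a loopful of fungus. Excess decanted, plates dried 1 h at 37 °C. Wells punched and compounds in DMSO added, DMSO as control. Triplicate plates, 37 °C for 3-4 days; inhibition-zone diameter measured.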

[11] = test system: Trichophyton mentagrophytes; assay: Antifungal activity against Trichophyton mentagrophytes by serial plate dilution method; format: functional
[12] = test system: Trichophyton mentagrophytes; assay: Antifungal activity against Trichophyton mentagrophytes assessed as zone of inhibition by serial plate dilution method; format: functional; procedure, shortened: as §3
Aspergillus fumigatus [13] = assay: Antifungal activity against Aspergillus fumigatus NCIM No.902 by serial plate dilution method; format: functional
Aspergillus fumigatus [14] = assay: Antifungal activity against Aspergillus fumigatus NCIM No.902 assessed as zone of inhibition by serial plate dilution method; format: functional; procedure, shortened: as §3
Talaromyces marneffei [15] = assay: Antifungal activity against Penicillium marneffei by serial plate dilution method; format: functional
Talaromyces marneffei [16] = assay: Antifungal activity against Penicillium marneffei assessed as zone of inhibition by serial plate dilution method; format: functional; procedure, shortened: as §3

| Structure (SMILES) | inhibition zone (IZ) (Pseudomonas aeruginosa [1]) [mm] | MIC (Escherichia coli [2]) [µg/mL] | inhibition zone (IZ) (Escherichia coli [3]) [mm] | MIC (Staphylococcus aureus [4]) [µg/mL] | inhibition zone (IZ) (Staphylococcus aureus [5]) [mm] | MIC (Pseudomonas aeruginosa [6]) [µg/mL] | MIC (Bacillus subtilis [7]) [µg/mL] | inhibition zone (IZ) (Bacillus subtilis [8]) [mm] | MIC (Aspergillus flavus [9]) [µg/mL] | inhibition zone (IZ) (Aspergillus flavus [10]) [mm] | MIC [11] [µg/mL] | inhibition zone (IZ) [12] [mm] | MIC (Aspergillus fumigatus [13]) [µg/mL] | inhibition zone (IZ) (Aspergillus fumigatus [14]) [mm] | MIC (Talaromyces marneffei [15]) [µg/mL] | inhibition zone (IZ) (Talaromyces marneffei [16]) [mm] |
| --- | --- | --- | --- | --- | --- | --- | --- | --- | --- | --- | --- | --- | --- | --- | --- | --- |
| CN1CCN(Cc2csc(-c3cc(Cl)cc(Cl)c3Cl)n2)CC1 | 16 | 6.25 (≈ 16.6 µM) | 16 | 6.25 (≈ 16.6 µM) | 16 | 6.25 (≈ 16.6 µM) | 6.25 (≈ 16.6 µM) | 16 | 25 (≈ 66.4 µM) | <10 | 6.25 (≈ 16.6 µM) | 16 | 6.25 (≈ 16.6 µM) | 16 | 25 (≈ 66.4 µM) | <10 |
| Clc1cc(Cl)c(Cl)c(/C=N/Nc2nc(-c3cccnc3)cs2)c1 | 11 | 12.5 (≈ 32.6 µM) | 11 | 25 (≈ 65.2 µM) | <10 | 12.5 (≈ 32.6 µM) | 12.5 (≈ 32.6 µM) | 10 | 6.25 (≈ 16.3 µM) | 16 | 6.25 (≈ 16.3 µM) | 16 | 6.25 (≈ 16.3 µM) | 16 | 6.25 (≈ 16.3 µM) | 16 |
| COc1ccc(-c2csc(-c3cc(Cl)cc(Cl)c3Cl)n2)cc1 | 11 | 6.25 (≈ 16.9 µM) | 16 | 12.5 (≈ 33.7 µM) | 11 | 12.5 (≈ 33.7 µM) | 12.5 (≈ 33.7 µM) | 11 | 25 (≈ 67.4 µM) | <10 | 25 (≈ 67.4 µM) | <10 | 25 (≈ 67.4 µM) | <10 | 25 (≈ 67.4 µM) | <10 |
| Clc1cc(Cl)c(Cl)c(-c2nc(CN3CCCCC3)cs2)c1 | 11 | 25 (≈ 69.1 µM) | <10 | 6.25 (≈ 17.3 µM) | 16 | 12.5 (≈ 34.6 µM) | 6.25 (≈ 17.3 µM) | 16 | 25 (≈ 69.1 µM) | <10 | 25 (≈ 69.1 µM) | <10 | 25 (≈ 69.1 µM) | <10 | 25 (≈ 69.1 µM) | <10 |
| NC(=O)c1cc(-c2csc(-c3cc(Cl)cc(Cl)c3Cl)n2)ccc1O | 16 | 6.25 (≈ 15.6 µM) | 16 | 6.25 (≈ 15.6 µM) | 16 | 6.25 (≈ 15.6 µM) | 6.25 (≈ 15.6 µM) | 16 | 6.25 (≈ 15.6 µM) | 16 | 25 (≈ 62.5 µM) | <10 | 25 (≈ 62.5 µM) | <10 | 6.25 (≈ 15.6 µM) | 16 |
| CSc1ccc(-c2csc(N/N=C/c3cc(Cl)cc(Cl)c3Cl)n2)cc1 | 16 | 6.25 (≈ 14.6 µM) | 16 | 6.25 (≈ 14.6 µM) | 16 | 6.25 (≈ 14.6 µM) | 6.25 (≈ 14.6 µM) | 16 | 25 (≈ 58.3 µM) | <10 | 6.25 (≈ 14.6 µM) | 16 | 6.25 (≈ 14.6 µM) | 16 | 25 (≈ 58.3 µM) | <10 |
| Cc1cc(C2CCCCC2)n(O)c(=O)c1.NCCO [CICLOPIROX OLAMINE] | – | – | – | – | – | – | – | – | 6.25 | 16 | 6.25 | 16 | 6.25 | 16 | 6.25 | 16 |
| O=C(O)c1cn(C2CC2)c2cc(N3CCNCC3)c(F)cc2c1=O [CIPROFLOXACIN] | 16 | – | 16 | – | 16 | – | 1.56 (≈ 4.71 µM) | 21 | – | – | – | – | – | – | – | – |
